PDI inh: PDI (human) enzyme inhibition; PDI insulin aggregation turbidity, A650, 90 min; inhibition, % at 10 µM; 350,000 tested, 0.052% active; AID 588391;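 active = mean inhibition across replicates of 30% or more, whatever share of single replicates reach that level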
PvdQ inh: P. aeruginosa PvdQ acylase inhibition; purified PvdQ acylase, fluorescence plate reader; inhibition, % at 10 µM; 340,000 tested, 0.063% active; AID 488965; in the data active = inhibition above about 30%, passing the limit was not always enough;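 note: 0% = vehicle neutral wells and 100% = reference inhibitor wells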
FN deposit inh: fibronectin deposition inhibition; AH1F fibroblasts, Alexa488-fibronectin deposition fluorescence, overnight; inhibition, % at 12.6 µM; 350,000 tested, 0.086% active;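 active = mean inhibition across replicates of 30% or more, regardless of how many single replicates reach that level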;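 note: positive control wells lacked labelled fibronectin entirely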
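Material: AH1F fibroblast monolayer depositing Alexa488-labelled fibronectin into matrix | Input: 10000 AH1F cells/well | Medium: DMEM plus 2% serum, read in PBS | Reagent: Alexa488-fibronectin, 24 nM final in well | Compound dosing: One dose per compound, pinned | Schedule: 1 h adhesion, overnight exposure | Measured by: Fluorescence at 485 nm excitation, 525 nm emission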
Ecoli rRNA inh: selective bacterial rRNA inhibition in E. coli. E. coli WT GFP vs humanized-ribosome RFP mutants, fluorescence, 24 h; hits give low values; DMSO median 0, no signal -100. GFP signal change (wild-type ribosome), % (concentration not given with the values). 350,000 tested, 1.6% active. AID 720706;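 active = significant combined selectivity score with lowered wild-type GFP, culture density cut under 30%, mutant RFP and density less affected; inactive = any of these conditions unmet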
ERp5 inh: inhibitors of human ERp5. Q15084. ERp5 insulin aggregation, absorbance 650 nm, 90 min. inhibition, % at 9.99 µM. 350,000 tested, 0.05% active. AID 651711;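 active = mean replicate inhibition above about 25%, with every replicate also reaching it, limit read from the data, passing the limit was not always enough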
Target sequence (Q15084 whole entry, looked up): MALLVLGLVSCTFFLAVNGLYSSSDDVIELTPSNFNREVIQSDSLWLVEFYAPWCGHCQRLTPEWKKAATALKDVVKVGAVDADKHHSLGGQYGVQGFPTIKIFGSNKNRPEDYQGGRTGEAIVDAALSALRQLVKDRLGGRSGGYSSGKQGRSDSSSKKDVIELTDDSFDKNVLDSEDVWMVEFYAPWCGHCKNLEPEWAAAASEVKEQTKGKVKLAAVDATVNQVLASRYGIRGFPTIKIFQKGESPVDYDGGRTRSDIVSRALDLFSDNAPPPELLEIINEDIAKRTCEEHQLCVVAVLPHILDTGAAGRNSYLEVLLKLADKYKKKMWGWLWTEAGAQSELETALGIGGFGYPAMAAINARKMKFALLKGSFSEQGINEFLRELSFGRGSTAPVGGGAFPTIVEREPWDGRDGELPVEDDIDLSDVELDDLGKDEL
Env fusion inh: HIV envelope-mediated fusion inhibition; HeLa-JRFL Env/CEM21 cell fusion, luciferase; inhibition, % at 12.3 µM; 360,000 tested, 1.1% active; AID 651610;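 active = mean replicate inhibition score of at least 50 and every replicate individually at or above 50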;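 note: 0% = plate neutral controls and 100% = maraviroc near 300 nM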
* hit, by the source's call; . = no result given; [ ] = another dose, or the depositor's remark. Shown are actives, neighbours in structure and some others; about 2.2% of the full set was active somewhere.

SMILES	PDI inh	PvdQ inh	FN deposit inh	Ecoli rRNA inh	ERp5 inh	Env fusion inh
CC[N+](CC)(CC)CCCCOc1ccc2c(c1)C(=O)c1cc(OCCCC[N+](CC)(CC)CC)ccc1-2	-2	0	4	-54*	.	25
Cc1ccc(S(=O)(=O)N(C)c2cc(S(=O)(=O)Nc3ccncc3)c(C)cc2C)cc1	10	-28	14	.	.	-25
CCCn1c(N2CCN(C(=O)Nc3ccc(Cl)cc3)CC2)nc2ccccc21	-2	-6	3	-26*	-4	0
Nc1cc(S(=O)(=O)Nc2cc(Cl)ccc2Cl)ccc1N1CCCC1	-2	-8	-2	-28	0	1
O=C(C[C@@H]1C[C@@H]2c3cc(NC(=O)C4CCC4)ccc3O[C@@H]2[C@H](CO)O1)NCc1ccc2c(c1)OCO2	.	.	-5	3	-4	27[16.7 µM]
CC(C)Oc1ccc(C(=O)Nc2nc3ccccc3[nH]2)cc1	10	-6	-11	-6	6	57*
O=[N+]([O-])c1ccc(N/N=C/c2cccc(O)c2O)cc1	-4	-7	8	-31*	-2	-36
COc1ccc(S(=O)(=O)N(CC(=O)NC2CC3CCC2C3)c2ccccc2OC)cc1 (configuration not stated)	-2	-12	-4	-16	1	3
Cc1ccc(NS(=O)(=O)c2cc(C(=O)N(C)C3CCN(C)CC3)ccc2Cl)cc1Cl	-2	-5	-2	2	-6	75*
CCOc1ccc(N2C(=O)C(=O)/C(=C(/O)c3ccccc3)C2c2ccccc2[N+](=O)[O-])cc1 (configuration not stated)	-3	-11	1	-17*	5	-5
Cc1ccc(N(C(=O)Cc2cccs2)C(C(=O)NC2CCCCC2)c2ccccn2)cc1C (configuration not stated)	-3	-1	-2	.	.	82*
Cc1noc(C)c1S(=O)(=O)N(C)C[C@H]1OCCCC[C@H](C)Oc2ccc(NS(=O)(=O)c3ccc(F)cc3)cc2C(=O)N([C@H](C)CO)C[C@@H]1C	.	.	-2	-1	.	3[16.7 µM]
CC(C)NC(=O)N(C)C[C@H]1Oc2cc(C#Cc3ccc(F)cc3)ccc2S(=O)(=O)N([C@H](C)CO)C[C@@H]1C	.	.	.	-7	2	13[16.7 µM]
CO[C@@H]1CN(C)C(=O)c2ccc(NC(=O)CC(F)(F)F)cc2OC[C@H](C)N(CC2CC2)C[C@@H]1C	.	.	21	1	.	.
CC(C)(C)SCCNS(=O)(=O)c1ccc(Cl)cc1	5	-4	-2	-34	-6	-6
CO[C@@H]1CN(C)C(=O)c2ccc(NS(=O)(=O)c3ccc(Oc4ccccc4)cc3)cc2OC[C@H](C)NC[C@@H]1C	.	.	-12	2	3	-12[16.7 µM]
O=C(C[C@@H]1CC[C@H]2[C@@H](COC[C@@H](O)CN2C(=O)c2ccc(F)cc2)O1)NC1Cc2ccccc2C1	.	.	-5	3	0	67*[16.7 µM]
O=C(NC(=S)N1CCCc2ccccc21)c1ccco1	3	-3	2	-3	6	11
C[C@H](CO)N1C[C@H](C)[C@H](CN(C)Cc2ccc(C(F)(F)F)cc2)OCCCC[C@H](C)Oc2ccc(NS(C)(=O)=O)cc2C1=O	.	.	.	-2	.	39[16.7 µM]
O=C(C[C@H]1C[C@@H]2c3cc(NC(=O)Nc4ccccc4)ccc3O[C@@H]2[C@H](CO)O1)NCc1ccccn1	.	.	-1	-1	10	0[16.7 µM]
CCCSc1nc2c(cnn2-c2ccccc2)c(=O)n1N	1	-4	8	-19*	4	-47
C[C@@H]1CN([C@@H](C)CO)C(=O)Cc2cc(NC(=O)Cc3ccccc3)ccc2O[C@@H]1CN(C)Cc1ccncc1	.	.	.	-1	2	.
C[C@@H]1CN([C@@H](C)CO)C(=O)c2cccc(NC(=O)Nc3ccccc3)c2O[C@@H]1CN(C)S(=O)(=O)c1ccc(Cl)cc1	.	.	.	-25*	1	.
O=C(C[C@H]1C=C[C@@H](NC(=O)Cc2cccnc2)[C@H](CO)O1)Nc1ccc(-c2ccccc2)cc1	.	.	-1	0	4	.
Cc1ccc(NS(=O)(=O)c2ccc(-c3csc(C)n3)s2)c(C)c1	-3	-10	-3	-38*	5	8
SMILES	PDI inh	PvdQ inh	FN deposit inh	Ecoli rRNA inh	ERp5 inh	Env fusion inh
O=[N+]([O-])c1cccc(-c2nc3ccc([N+](=O)[O-])cc3[nH]2)c1	-2	-10	-6	9	4	-37
O=C(C[C@@H]1CC[C@@H]2[C@H](COC[C@@H](O)CN2Cc2cccc(C(F)(F)F)c2)O1)NCc1ccc(Cl)cc1	.	.	-1	-54	2	-7[16.7 µM]
O=C(NCc1ccc2c(c1)OCO2)c1nc(S(=O)(=O)Cc2ccccc2F)ncc1Cl	-1	-16	33*	1	-2	21
C[C@]1(C(=O)NCCCNc2ncc(C(F)(F)F)cc2Cl)C=C[C@@H](Cc2ccccc2)N1C(=O)c1ccccc1	-2	-9	.	.	.	.
C[C@@H]1CN([C@@H](C)CO)S(=O)(=O)c2ccc(C#C[C@@H](C)O)cc2O[C@H]1CN(C)C	.	.	-12	1	-4	8[16.7 µM]
O=C(CN1CCOCC1)N1CC[C@@H]2[C@@H](CO)Nc3ccc(-c4ccccc4)cc3[C@@H]21	.	.	-6	-5	.	.
C[C@H]1CN([C@@H](C)CO)S(=O)(=O)c2ccc(-c3cccc(F)c3)cc2O[C@H]1CN(C)S(=O)(=O)c1ccc(F)cc1	.	.	2	0	1	42[16.7 µM]
COc1ccc(N(C)S(=O)(=O)c2cccc(C(=O)NC3CCCC3)c2)cc1	-3	-4	.	-26	4	15
O=C1c2cccc3cccc(c23)C(=O)N1c1ccccc1Cl	-2	-18	5	-32*	3	29
Cc1cc(C)nc(N(C#N)Cc2ccc([N+](=O)[O-])cc2)n1	7	49*	2	3	1	9
O=C(Nc1nc(-c2ccccc2)cs1)c1ccccc1F	-2	-11	-5	-20*	-5	-40
COc1ccc2c3c(n(C)c2c1)[C@@H](CO)N(C(=O)C1CCOCC1)CC31CCN(Cc2cccc(F)c2)CC1	.	.	.	-2	3	70*[16.7 µM]
CCC(=O)N1[C@H](CO)[C@H](c2ccc(C3=CCCC3)cc2)[C@@H]1CNC(=O)CN(C)C	.	.	13	2	.	.
COc1cc(C)ccc1OCc1cc(C(=O)N2CCCCCC2)no1	-1	-28	-10	-26*	2	-8
CCOc1ccc(N(C)S(=O)(=O)c2cc(-c3cc(C)no3)ccc2OC)cc1	10	-12	7	-37*	8	15
COCc1cc(N2CCN(C(=O)OC(C)(C)C)C[C@H]2C)ccc1N1CCS(=O)(=O)CC1	.	.	-5	11	-3	59*
COc1ccc(OCC(=O)Nc2ccc3oc(-c4ccncc4)nc3c2)cc1	-13	6	2	8	0	13
C[C@H](CO)N1C[C@H](C)[C@H](CN(C)S(=O)(=O)c2ccc(F)cc2)Oc2ccc(NC(=O)Nc3ccc4c(c3)OCO4)cc2CC1=O	.	.	8	0	4	-16[16.7 µM]
